Apaf1 activ: human Apaf-1 activation | Apaf-1 apoptosome caspase-3 activation, DEVD-Rh110 fluorescence; hits give low values | activity change, negative = activation, % at 20 µM | 330,000 tested, 0.31% active | AID 489031;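 active = activity change at or below -40% at 20 µM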
Target sequence (O14727 whole entry, looked up): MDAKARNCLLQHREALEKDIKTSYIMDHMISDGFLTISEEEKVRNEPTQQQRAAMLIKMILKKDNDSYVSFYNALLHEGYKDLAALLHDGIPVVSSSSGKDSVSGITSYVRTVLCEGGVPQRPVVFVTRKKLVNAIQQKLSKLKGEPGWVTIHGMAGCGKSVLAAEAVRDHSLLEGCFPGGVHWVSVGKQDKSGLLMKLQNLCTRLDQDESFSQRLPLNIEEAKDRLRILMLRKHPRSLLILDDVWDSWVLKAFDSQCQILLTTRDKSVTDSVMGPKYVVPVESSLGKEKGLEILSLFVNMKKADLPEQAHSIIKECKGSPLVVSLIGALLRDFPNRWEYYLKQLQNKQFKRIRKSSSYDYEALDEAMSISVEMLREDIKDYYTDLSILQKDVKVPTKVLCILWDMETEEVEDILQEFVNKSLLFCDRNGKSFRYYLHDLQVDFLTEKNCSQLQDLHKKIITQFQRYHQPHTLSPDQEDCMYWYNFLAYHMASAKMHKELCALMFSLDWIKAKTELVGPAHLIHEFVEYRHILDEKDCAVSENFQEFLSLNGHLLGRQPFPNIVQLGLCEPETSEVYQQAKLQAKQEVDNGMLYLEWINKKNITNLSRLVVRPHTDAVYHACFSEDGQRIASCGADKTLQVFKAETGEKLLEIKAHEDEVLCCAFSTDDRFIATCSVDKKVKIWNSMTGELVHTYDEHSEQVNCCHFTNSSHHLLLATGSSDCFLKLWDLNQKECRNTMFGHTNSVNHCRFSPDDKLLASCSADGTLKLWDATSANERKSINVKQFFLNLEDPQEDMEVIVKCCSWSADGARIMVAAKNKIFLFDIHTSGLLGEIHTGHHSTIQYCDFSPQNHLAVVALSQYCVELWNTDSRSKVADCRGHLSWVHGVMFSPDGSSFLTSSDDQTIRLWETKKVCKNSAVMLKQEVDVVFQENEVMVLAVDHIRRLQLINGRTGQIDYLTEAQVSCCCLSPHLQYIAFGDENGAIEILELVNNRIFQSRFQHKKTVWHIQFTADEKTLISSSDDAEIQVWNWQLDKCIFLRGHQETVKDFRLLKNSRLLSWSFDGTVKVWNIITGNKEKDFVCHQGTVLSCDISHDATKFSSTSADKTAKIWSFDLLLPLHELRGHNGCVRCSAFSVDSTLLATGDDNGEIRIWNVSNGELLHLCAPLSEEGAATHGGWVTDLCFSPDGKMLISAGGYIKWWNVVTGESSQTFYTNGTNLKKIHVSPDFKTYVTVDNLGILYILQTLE
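System: Reconstituted apoptosome of Apaf-1, cytochrome c, caspase-9, procaspase-3 | Reagent: dATP, cytochrome c, and (Z-DEVD)2-Rh110 caspase-3 substrate | Times: 30 min compound preincubation and 50 min reaction, both room temperature | Detection: Caspase-3-released Rh110 fluorescence, 540 nm emission, 480 nm excitation | Measure: Caspase-3 activity via Apaf-1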
Rh110 act interf: Rh110 signal interference in Apaf-1 activator counter-screen. shares compounds with Apaf1 activ. Rh110 fluorescence interference, quenched caspase reaction, Ex480/Em540. fluorescence interference (activity change), % at 20 µM, hits read low. 980 tested, under 10 active. AID 504616;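 active = mean activity change at or below -40% when tested at 20 µM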
Apaf-1 act conf2: confirmation of human Apaf-1 activators; shares compounds with Apaf1 activ; reconstituted apoptosome caspase-3 activity, DEVD-Rh110 fluorescence; hits give low values; activity change, negative = activation, % at 20 µM; 980 tested, 5% active;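 active = mean activity change at or below -40%, meaning activation of 40% or more, at 20 µM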
Fluor interf act: counter-screen for Apaf-1 activators: fluorescence interference, dose response; shares compounds with Apaf1 activ; fluorescence interference counterscreen, Apaf-1 activator assay; EC50, µM; 55 tested, under 10 active; call rule not given here
Numbers stand for hits; n = inactive; x = no result given. A selection follows.

SMILES	Apaf1 activ	Rh110 act interf	Apaf-1 act conf2	others
CC(C)(C)c1ccc(C(=O)NNc2cc(N3CCCCC3)nc(N3CCCCC3)n2)cc1	n	x	x
O=C(NNc1cc(N2CCCC2)nc(N2CCCC2)n1)c1ccc([N+](=O)[O-])cc1	n	x	x
Cc1cn([C@H]2C[C@H](N=[N+]=[N-])[C@@H](CO)O2)c(=O)[nH]c1=O	-43	n	n
N=c1n(Cc2ccccc2)c2ccccc2n1CC(O)COc1ccc(Cl)cc1Cl (stereo not given)	n	x	x
C=C(C)C(=O)Nc1cccc(C2=NOC3(C2)C[C@@H](C(N)=O)N(C(=O)/C=C/CC)C3)c1 (stereo not given in full)	-205	n	-114	Fluor interf act=n
CCCCCCCCCCCCCCCC[n+]1ccc(/C=N/O)cc1	n	x	x
O=C1CCCC2=C1C1(O)C(=O)c3ccccc3C1(O)O2 (stereo not given)	n	x	x
Cc1cccc(NC2=C(NC(=O)c3ccccc3)C(=O)c3ccccc3C2=O)c1	n	x	x
Cc1ccc2c(c1)c1cccc3c1n2CCN3CCC(N)=O	n	x	x
CCO/C=C1\SC(=S)N(c2ccc(Cl)cc2)C1=O	-109	n	n
CC(Oc1ccc(Br)cc1)C(=O)NCC(C)(C)N1CCOCC1 (stereo not given)	n	x	x
Cc1ccc2[nH]c3c(c2c1)CN(C(=O)CN1CCCc2ccccc21)CC3	n	x	x
NC1=NC[C@H](c2ccccc2)N1CCc1cc(C(F)(F)F)cc(C(F)(F)F)c1	n	x	x
O=C(NCC(F)(F)F)c1ccc(S(=O)(=O)Nc2ccccc2N2CCCC2)cc1	n	x	x
CC1=NN(c2ccc(C)cc2C)C(=O)C1C(c1ccccc1)C1C(=O)N(c2ccc(C)cc2C)N=C1C (stereo not given)	n	x	x
CCCCCCc1cc2cc(-c3nnc(-c4ccccc4O)o3)c(=O)oc2cc1O	-140	n	-43	Fluor interf act=n
COc1cccc(/C=N/NC(=O)CCn2nnc3ccccc32)c1	-69.6	n	n
COc1ccc(CN(C)C(=O)c2ccc(OCC(=O)Nc3cccc(C(F)(F)F)c3)c(OC)c2)c(OC)c1	n	x	x
COc1cccc(-c2sc3ccc(OC)cc3c2-c2ccc(OCCN(C)C)cc2)c1	n	x	x
O=C1Cc2ccccc2C(=O)N1Cc1ccccc1	n	x	x
CC(/C=C\c1cccnc1)=C/C(=O)O	-84	n	-46	Fluor interf act=n
COc1cccc(NC(=O)c2cc(C(=O)Nc3cccc(OC)c3)n(C)n2)c1	n	x	x
COc1ccc2nc3cccc(OC)c3nc2c1	n	x	x
CN(C)c1ncc(C2=C(Cl)C(=O)C(N3CCCC3)=C(Cl)C2=O)s1	n	x	x
NC(=O)C1(N2CCCCC2)CCN(C(=S)Nc2cccc(Cl)c2)CC1	-43	n	n
SMILES	Apaf1 activ	Rh110 act interf	Apaf-1 act conf2	others
CCC(=O)N(CC)C1=C(O)c2ccccc2C(=O)C1=O	n	x	x
Cc1ccc2c(c1)C(=O)CC(O)(C(F)F)O2 (stereo not given)	-71	n	n
CCOc1ccc(NC(=O)CCS(=O)(=O)c2ccc(Br)cc2)cc1	-109	x	x
CCN1/C(=C/C=C/C=C/c2sc3ccccc3[n+]2CC)Sc2ccccc21	n	x	x
C#CCOCCOCCOCCNc1nc(N2CCN(C(=O)CCCCCCCCCCNC(=O)[C@H](CCCCN)n3cc(CCO)nn3)CC2)nc(N2CCN(C(=O)CCCCCCCCCCNC(=O)[C@H](CCCCN)n3cc(CCO)nn3)CC2)n1	n	x	x
CSc1ccc(C=NNc2ccc(S(=O)(=O)Nc3ccccc3C(=O)O)cc2[N+](=O)[O-])cc1	-90	n	-133	Fluor interf act=n
COc1ccc(C(=O)N(CCc2ccccc2)Cc2ccccc2)cc1S(=O)(=O)N1CCOCC1	n	x	x
CC(C)(C)c1ccc(C(O)CCCN2CCC(C(O)(c3ccccc3)c3ccccc3)CC2)cc1 (stereo not given)	n	x	x
CCCCCCOC(=O)C[N+](C)(C)CCOC1CC2CCC1(C)C2(C)C (stereo not given)	n	x	x
CCCN(CC(=O)Nc1ccccc1C)C(=O)CCCOc1ccc(Br)cc1	n	x	x
Cc1[nH]n(-c2ccccc2)c(=O)c1/C=N/N(C)c1ccccc1	n	x	x
CCCN[C@H]1CCc2nc(N)sc2C1	n	x	x
O=C(C[C@H]1C[C@H](C(=O)N2CCOCC2)[C@@]2(CCC3CCCC3)c3[nH]c4ccc(Cl)cc4c3CCN2C1=O)NCCCn1ccnc1	n	x	x
Cc1noc(NS(=O)(=O)c2ccc(NC(=O)NC(C)(C(F)(F)F)C(F)(F)F)cc2)c1C	-232.2	n	n
CC(C)(C)NC(=O)c1cc(-c2ccc3c(c2)OCO3)nc2ccccc12	-71	n	n
O=C1/C(=C\c2ccc(-c3ccccc3[N+](=O)[O-])o2)C(c2ccccc2)=NN1c1ccccc1	n	x	x
Oc1c(Br)cc(C=Nc2ccc3nc(-c4ccccc4)[nH]c3c2)c(O)c1Br	n	x	x
O=C(NCc1ccccn1)c1ccc2c(=O)n3nc(Nc4ccccc4)sc3nc2c1	-43	n	n
COc1ccccc1N1CCN(C(=O)C(C)CS(=O)(=O)c2ccc3c(c2)NC(=O)CS3)CC1 (stereo not given)	-428	x	x
COc1ccc(/C=N/NC(=O)CCn2cnc(-c3ccccc3)c2-c2ccccc2)cc1	n	x	x
CCN(c1ccccc1)S(=O)(=O)c1cccc(C(=O)NCCN2CCOCC2)c1	n	x	x
COc1ccc(O)c(C(=O)c2cc(C#N)c(=O)n(-c3c(C)n(C)n(-c4ccccc4)c3=O)c2)c1	-40	n	n
COC(=O)C1=C(C)N(Cc2ccccc2)C(=NCc2ccc3c(c2)OCO3)N[C@H]1c1ccccc1	n	x	x
O=C1C2(CCCC13COC(c1ccc(O)cc1)OC3)COC(c1ccc(O)cc1)OC2 (stereo not given)	-127	n	-60	Fluor interf act=n
Cc1[nH]c(=O)[nH]c(=O)c1S(=O)(=O)N1CCN(c2ccccc2F)CC1	-517.3	n	n
SMILES	Apaf1 activ	Rh110 act interf	Apaf-1 act conf2	others
O=C(O)CCC1c2cc3c4cc2OC2Oc5cc6c(cc51)C(CCC(=O)O)c1cc5c7cc1OC(O6)c1cc6cc(c1)Oc1cc(cc(C(=O)O)c1)Oc1cc8cc(c1)C(Oc1cc(c(cc1C5CCC(=O)O)C3CCC(=O)O)OC(O4)c1cc(cc(c1)Oc1cc(cc(C(=O)O)c1)O8)Oc1cc(cc(C(=O)O)c1)Oc1cc(cc2c1)Oc1cc(cc(C(=O)O)c1)O6)O7 (stereo not given)	n	x	x
CC(C)CCn1c(CN2CCOCC2)nc2c1c(=O)n(C)c(=O)n2C	-44	n	n
CS(=O)(=O)N(CC(=O)Nc1ccccc1C(=O)N1CCOCC1)c1cccc(F)c1	-57	n	n
CCCN(CC(=O)Nc1ccccc1OC)C(=O)c1cc(S(=O)(=O)NCc2ccccc2)ccc1C	n	x	x
CC(=O)N(Cc1ccc(F)cc1)C1=C(NCCc2ccccc2)C(=O)c2ccccc2C1=O	n	x	x
C#CCOCCOCCOCCNc1nc(N2CCN(C(=O)C([C@@H](C)O)n3cc([C@@H](N)CCCCN)nn3)CC2)nc(N2CCN(C(=O)[C@H](CO)n3cc([C@@H](N)C(C)C)nn3)CC2)n1 (stereo not given in full)	n	x	x
COc1ccccc1C(CNC(=O)CNC(=O)c1ccccc1Cl)N1CCCC1 (stereo not given)	n	x	x
COc1ccc(-c2cc(=O)n(CCC#N)[nH]2)cc1	n	x	x
CN1CCN(S(=O)(=O)c2ccc(SCCOc3ccc(Cl)cc3)nc2)CC1	n	x	x
CCCCCCCCCCCCCCCC[n+]1cccc(C(=O)N(CC)CC)c1	n	x	x
Clc1ccccc1OCc1nn2c(-c3ccncc3)nnc2s1	n	x	x
COc1ccc(C2C(C(=O)c3ccco3)=C(O)C(=O)N2CCCn2ccnc2)c(OC)c1 (stereo not given)	n	x	x
CCOc1cccc2sc(N(CCCN(C)C)C(=O)c3ccc(S(=O)(=O)N4CCc5ccccc5C4)cc3)nc12	n	x	x
